From publication PMC5568800 (Investigative ophthalmology & visual science, 2009) come the findings set out here.

Assay [1] concerns X2IRBP. In kind it is binding, Xenopus. The settings on record: oleic acid 0.67 to 2.66 μM; X2IRBP 1 μM; retinol fluorescence enhancement. The procedure, abridged: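 X2IRBP (1 μM; recombinant Xenopus, tag removed by TEV) titrated with all-trans or 11-cis retinol in the presence of oleic acid at 0.67 to 2.66 μM. Binding followed by retinol fluorescence enhancement (ex 330 nm, em 480 nm).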

In assay [2] the target is W450F X2IRBP. Description: Titration monitoring enhancement of retinol fluorescence, W450F mutant. In kind it is binding, Xenopus. The gist of the method:
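All-trans retinol titration of the E. coli-expressed, TEV-cleaved Xenopus X2IRBP mutant, read as retinol fluorescence enhancement (ex 330 nm, em 480 nm). Nonspecific signal was subtracted using a titration into fluorescence-matched NAT solution, and the inner filter effect was corrected graphically. Three independent titrations were averaged. Kd from a nonlinear least-squares fit assuming a single type of noninteracting site.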

The target in assay [3] is W587F X2IRBP. The experiment in a line: Titration monitoring enhancement of retinol fluorescence, W587F mutant. In kind it is binding, Xenopus. The following applies: read-out: Kd, Enhancement, 11-cis retinol, excitation 324 nm, emission 475 nm, Figure 7. The gist of the method: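 The W587F mutant was introduced into X2IRBP-pET30 by site-directed mutagenesis, sequence-verified, then expressed in E. coli BLR(DE3) (1 mM IPTG, 22°C, 18 h) and purified by Ni-affinity, TEV cleavage and Q Sepharose. 11-cis retinol, made by NaBH4 reduction of 11-cis retinal and HPLC-checked, was titrated in. Kd came from a nonlinear least-squares single-site-class fit.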

Assay [4] deals with W587F X2IRBP. Description: Titration monitoring quenching of tryptophan fluorescence, W587F mutant. It is filed as binding, Xenopus.
Assay [5] deals with X2IRBP (second module of Xenopus IRBP), wild-type sequence. It is filed as binding. The settings on record: read-out: Kd, Enhancement. The procedure, abridged:
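Purified X2IRBP (Xenopus IRBP 313–612; His-fusion, TEV-cleaved, Ni and anion-exchange purified; quantified by A280 and amino acid analysis) was titrated with all-trans or 11-cis retinol. 11-cis retinol was made by NaBH4 reduction of 11-cis retinal. For all-trans, nonspecific signal from titration into fluorescence-matched NAT was subtracted and three independent titrations were averaged. Kd came from a nonlinear least-squares single-site-class fit.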

The target is the same in assay [6]. The experiment in a line: Titration monitoring quenching of tryptophan. It is filed as binding. The settings on record: read-out: Kd, Quenching, excitation 280 nm, emission 340 nm. The gist of the method:
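Purified X2IRBP (Xenopus IRBP 313–612, TEV-cleaved His-fusion, Ni plus Q Sepharose purified) was titrated with all-trans or 11-cis retinol (ethanol stocks). Protein fluorescence at 340 nm (excitation 280 nm) was normalized to maximal quenching. All-trans data were averaged over three independent titrations. Kd and N came from a nonlinear least-squares fit to a noninteracting single-site-class binding equation.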

For assay [7], the target named is W587F X2IRBP. The experiment in a line: Energy transfer titration, W587F mutant. In kind it is binding, Xenopus. The settings on record: read-out: Kd, Energy Transfer, all-trans retinol, Figure 4. The procedure, abridged: (§1)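 Tag-free Xenopus IRBP second module (residues 313–612; His-tag cut by TEV protease), expressed in E. coli BLR(DE3) at 22°C for 18 h and purified on nickel then Q Sepharose columns. Titrated with all-trans retinol (fresh ethanol stock) and read by energy transfer (ex 280 nm, em 480 nm). Runs alternated between the two mutants, three per mutant, then averaged. Kd and N from a nonlinear least-squares fit to a single-class, noninteracting-site equation.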

Assay [8] has as its system W450F X2IRBP. The experiment in a line: Titration monitoring quenching of tryptophan fluorescence, W450F mutant. The settings on record: all-trans retinol, excitation 280 nm, emission 340 nm. It is filed as binding, Xenopus. The gist of the method:
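Intrinsic tryptophan fluorescence quenching (ex 280 nm, em 340 nm) of tag-free recombinant Xenopus X2IRBP mutants during all-trans retinol titration. Signal normalized to the maximum quenching. Runs alternated between the W450F and W587F proteins, three titrations each, and were averaged. Binding parameters from a nonlinear least-squares fit to a single-class, noninteracting-site equation.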

Assay [9] has as its target W450F X2IRBP. The experiment in a line: Energy transfer titration, W450F mutant. In kind it is binding, Xenopus. The following applies: read-out: Kd, Energy Transfer, all-trans retinol, Figure 4. The procedure, abridged:
as §1

The target of assay [10] is X2IRBP (second module of Xenopus IRBP), wild-type sequence. Description: Energy transfer titration, X2IRBP of wild-type sequence. The settings on record: read-out: Kd, Energy Transfer; all-trans retinol; excitation 280 nm, emission 480 nm; Figure 4. In kind it is binding. The procedure, abridged:
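X2IRBP (Xenopus IRBP residues 313–612) was expressed in E. coli BLR(DE3) as a His-tag fusion, TEV-cleaved, and purified by Ni-affinity and Q Sepharose. Concentration was set by A280 and amino acid analysis. All-trans retinol from fresh ethanol stocks was titrated in. Three independent titrations were averaged. Kd and N came from a nonlinear least-squares fit assuming a single class of noninteracting sites.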

Setting [11] is: 11-cis retinol, X2IRBP of wild-type sequence, Figure 6.

Where two headings read alike, the source gives them in different places.

Consider `CCCCCCCC/C=C\CCCCCCCC(=O)O` [oleic acid], for which the “Manner of inhibition of 11-cis and all-trans retinol binding to X2IRBP” value in assay [1] is listed as “noncompetitive”.
With `CC1=C(/C=C/C(C)=C/C=C\C(C)=C\CO)C(C)(C)CCC1` [11-cis retinol], the Kd was 0.218 ± 0.062 µM in assay [2] (read-out: Kd, Enhancement, 11-cis retinol, excitation 324 nm, emission 475 nm, Figure 7); 0.132 ± 0.056 µM in assay [3]; 0.024 ± 0.01 µM in [4] (read-out: Kd, Quenching, 11-cis retinol, excitation 280 nm, emission 340 nm, Figure 7); 0.077 ± 0.015 µM in [5] (setting [11]); 0.042 ± 0.009 µM in [6] (setting [11]).
`CC1=C(/C=C/C(C)=C/C=C/C(C)=C/CO)C(C)(C)CCC1` [all-trans retinol]: the Kd in assay [7] turned out to be 0.1 ± 0.01 µM; in [2] (read-out: Kd, Enhancement, all-trans retinol, titrations of Figure 4), 0.45 ± 0.11 µM; in assay [4] (read-out: Kd, Quenching, all-trans retinol, titrations of Figure 4) it was 0.05 ± 0.01 µM; in assay [9] it was 0.29 ± 0.08 µM; in assay [10], 0.033 ± 0.008 µM; in [5] (all-trans retinol, excitation 330 nm, emission 480 nm, Figure 4), 0.07 ± 0.02 µM. Moreover, in assay [6] (all-trans retinol, Figure 4), the Kd was 0.008 ± 0.003 µM. Moreover, in [8], the “Quenching of tryptophan fluorescence (result in words)” value was “No significant quenching”.
